Results reported in ChEMBL document CHEMBL4513216, “Probing the Open Global Health Chemical Diversity Library for Multistage-Active Starting Points for Next-Generation Antimalarials” (ACS Infect Dis, 2020).

Experiment: Toxicity liver stage against HepG2, at 10uM
Assay type: cell-based
Parameters: test concentration 10 uM, cell line HepG2-A16-CD81EGFP
Details: human, HepG2-A16-CD81EGFP cells; read-out: INHIBITION
In short: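 Uninfected HepG2-A16-CD81EGFP cells, 3 × 10^3 per well, 1536-well, plated on prespotted compound at 10 μM final, parasite-free screening media added to match infected plates; puromycin 10 μM positive, DMSO 0.5% negative; run in parallel with 48 h PbLuc assay at 37 °C, 5% CO2; viability by CellTiter-Glo luminescence, normalized to controls.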
`CCN(Cc1nc(-c2ccco2)no1)Cc1cccc2c1OCO2` gave a cytotoxicity at 10 µM of 8.33%. Compound `CC(C)[C@H]1CN(C(=O)CC2CCC2)C[C@@H]1N(C)C` has a cytotoxicity at 10 µM of 8.91%. Work on `O=c1oc(-c2cccs2)nn1CC(O)c1ccc2c(c1)CCC2` (stereo not given) yielded a cytotoxicity at 10 µM of 5.33%. With `Cc1ccc(C(=O)NCC(O)c2ccc(F)c(F)c2)c(=O)[nH]1` (stereo not given) the cytotoxicity at 10 µM was -3.09%. Compound `COc1ccc2c(c1)C1(CCN(Cc3cccnc3)CC1)N(C)CC2` has a cytotoxicity at 10 µM of -161%. `Cc1cc(C)c(S(=O)(=O)Nc2cccc3c2OCCO3)cc1C(=O)O` gave a cytotoxicity at 10 µM of 5.87%. `O=C(O)CSc1nnc(-c2ccn[nH]2)n1-c1ccccc1Cl` gave a cytotoxicity at 10 µM of 0.276%. For `Cc1cc(CNC(=O)NCCC(=O)N2CCCc3ccccc32)no1`, the cytotoxicity at 10 µM was -4.09%. In the case of `CN(Cc1ccncc1)C1COC2(CCN(Cc3ccsc3)CC2)C1` (stereo not given), the cytotoxicity at 10 µM is reported as -91.8%. Work on `O=C1NCCN(C(=O)CN2CCOC2=O)C1c1cccc(F)c1` (stereo not given) yielded a cytotoxicity at 10 µM of 8.91%. In the case of `COc1cccc(CCCn2cnnc2[S+](C)[O-])c1` (stereo not given), the cytotoxicity at 10 µM is reported as -12.7%. Work on `C=C(C)CN1CCOC(Cn2cncn2)C1` (stereo not given) yielded a cytotoxicity at 10 µM of -52%. `Cc1ccc(CCC(C)NC2CCN(C(N)=O)CC2)cc1` (stereo not given) showed a cytotoxicity at 10 µM of -0.613%. Compound `Cc1nc(CN2C[C@@H]3CN(C(=O)Cc4ccccn4)C[C@@H]3C2)cs1` has a cytotoxicity at 10 µM of -106%. `Cc1ccc(S(=O)(=O)N2CC[C@@H]3C[C@H](NC(=O)c4[nH]ncc4Br)[C@@H]32)cc1` gave a cytotoxicity at 10 µM of 4.49%. Compound `CCOC(=O)N(C)C1CCN(Cc2csc(C)n2)CC1` has a cytotoxicity at 10 µM of -3.37%. With `CN(C)c1cc(C2CCCN2Cc2ccccc2OCC(=O)O)ccn1` (stereo not given) the cytotoxicity at 10 µM was -3.8%. For `Cc1cc(CN2CCc3nc(-c4ccncc4)nc(O)c3CC2)c(C)s1`, the cytotoxicity at 10 µM was 3.27%. With `CCN1CCN(C)C2(CCN(Cc3ccsc3)CC2)C1=O` the cytotoxicity at 10 µM was 0.317%. Work on `O=C(c1ccncc1F)N1C[C@@H]2CC[C@H]1CN(Cc1cccnc1)C2` yielded a cytotoxicity at 10 µM of 3.01%. In the case of `O=S(=O)(NC(CO)Cc1c[nH]c2ccccc12)c1cncc(F)c1` (stereo not given), the cytotoxicity at 10 µM is reported as 12%. For `Cc1ccc(C)c(-c2[nH]c3ccccc3c2C(=O)O)c1`, the cytotoxicity at 10 µM was 1.55%. For `Cc1ccc(CN(C)C)cc1NC(=O)C1CC1`, the cytotoxicity at 10 µM was 1.32%. Work on `CCc1ncc2c(n1)CN(c1cc(N3CCN(C)CC3)nc(N)n1)C2` yielded a cytotoxicity at 10 µM of 22.8%. Work on `Cc1cc(C)n(CC2CCCN2C(=O)c2ccc3nncn3c2)n1` (stereo not given) yielded a cytotoxicity at 10 µM of 2.01%. With `CCNc1c(NC(=O)C(C)(C)C)c(=O)oc2ccccc12` the cytotoxicity at 10 µM was -1.97%. In the case of `c1nc(NCC2(N3CCOCC3)CCSC2)c2sccc2n1` (stereo not given), the cytotoxicity at 10 µM is reported as 59.7%. `CCOCC1CN(c2ccncn2)Cc2cnn(CC)c21` (stereo not given) showed a cytotoxicity at 10 µM of 3.04%. For `O=C(NCC1CC1)C1=NOC2(CCN(S(=O)(=O)c3cccs3)C2)C1` (stereo not given), the cytotoxicity at 10 µM was 0.693%. Compound `CCC(=O)N1CCc2onc(CNS(C)(=O)=O)c2C1` has a cytotoxicity at 10 µM of -96.5%. `NC(=O)CN(Cc1ccc(Br)cc1)C(=O)c1cccnc1` showed a cytotoxicity at 10 µM of 9.49%. In the case of `Cc1cc(CN(CCCO)c2ccccc2)on1`, the cytotoxicity at 10 µM is reported as -4.91%. `COc1cccc(NC(=O)NCC(O)c2ccc(F)cc2F)c1` (stereo not given) gave a cytotoxicity at 10 µM of -1.43%. `Cc1ccc(-c2cnnc(NCC3(N4CCOCC4)CCCC3)n2)o1` showed a cytotoxicity at 10 µM of -6.79%. With `N#Cc1cc2c(nc1SCc1cc(O)nc(O)n1)CCCCC2` the cytotoxicity at 10 µM was 4.97%. For `Cc1nc(C2CCCN2C(=O)c2ccc3c(c2)nc(C)n3C)no1` (stereo not given), the cytotoxicity at 10 µM was -9.62%. With `CCCn1nccc1NC(=O)CN1CCc2c(nc(C3CC3)n2C)C1` the cytotoxicity at 10 µM was 3.58%. With `Cc1cccc2cc(C(=O)N3CCN(S(=O)(=O)N(C)C)CC3)n(C)c12` the cytotoxicity at 10 µM was 7.39%. Compound `CC(C)NC(=O)NCCCc1cccc(F)c1` has a cytotoxicity at 10 µM of -0.0328%. `CC(=O)c1cccc(OC(C)C(=O)Nc2cnn(CCN(C)C)c2)c1` (stereo not given) gave a cytotoxicity at 10 µM of 3.45%. Compound `CCOC(=O)CNC(=O)NCc1cccn1Cc1cccc(C)c1` has a cytotoxicity at 10 µM of 9.24%. `Cc1ccc(C(=O)N2CCc3ncnc(-c4cnn(C)c4)c3CC2)cn1` gave a cytotoxicity at 10 µM of 7.83%. For `CC(C)OCCC(=O)Nc1ncn(CC(=O)N2CCCCCC2)n1`, the cytotoxicity at 10 µM was -1.61%. With `COc1cccc(CN2CC[C@H](c3nnc(C)o3)C2)c1` the cytotoxicity at 10 µM was -0.902%. `Cc1c(-c2c(-c3ccccc3)ncn2[C@H](CO)C(=O)O)cnn1C` showed a cytotoxicity at 10 µM of 4.28%.
